Assay results reported in ChEMBL document CHEMBL2380300, “Identification of new peptide amides as selective cathepsin L inhibitors: the first step towards selective irreversible inhibitors?” (Bioorg Med Chem Lett, 2013).
Square brackets hold non-standard residues; d marks the D form. Peptide text beside a SMILES is read from it. * marks the point of attachment. Phe(4-NH2) = Nc1ccc(C[C@H](N)C(=O)O)cc1; Cbz = O=C(OCc1ccccc1)*

Assays:
Cathepsin B = Cathepsin B (Homo sapiens, UniProt P07858); assay: Inhibition of recombinant cathepsin-B (unknown origin) using Z-Arg-Arg-AMC as substrate by fluorescence assay
Procedure, shortened: (§1)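 Kinetic assay with recombinant enzyme. Peptide amide stock concentrations were set by amino-acid analysis. Ki was derived from at least three inhibitor concentrations, each measured in duplicate.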

Homo sapiens = species: Homo sapiens; assay: Selectivity ratio of Ki for recombinant cathepsin-B (unknown origin) to Ki for recombinant cathepsin-L (unknown origin)
Procedure, shortened: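 Selectivity factor FB = Ki(CatB)/Ki(CatL). Both Ki values come from kinetic runs with the recombinant enzymes, each using at least three inhibitor concentrations in duplicate.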

Procathepsin L = Procathepsin L (Homo sapiens, UniProt P07711); assay: Inhibition of recombinant cathepsin-L (unknown origin) using Z-Phe-Arg-AMC as substrate by fluorescence assay; procedure, shortened: as §1
Chain of Procathepsin L (P07711 whole entry): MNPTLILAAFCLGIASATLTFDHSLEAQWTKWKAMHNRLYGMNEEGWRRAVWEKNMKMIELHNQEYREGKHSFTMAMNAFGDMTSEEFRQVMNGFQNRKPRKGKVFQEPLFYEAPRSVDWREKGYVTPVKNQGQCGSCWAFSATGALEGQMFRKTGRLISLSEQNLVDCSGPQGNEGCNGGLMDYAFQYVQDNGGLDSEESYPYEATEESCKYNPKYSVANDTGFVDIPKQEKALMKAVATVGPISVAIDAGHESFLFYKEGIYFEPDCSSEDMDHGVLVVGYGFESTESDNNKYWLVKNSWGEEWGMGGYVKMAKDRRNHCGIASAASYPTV

Compound: CC(=O)Oc1ccc(C(=O)N[C@@H](Cc2ccccc2)C(=O)N[C@@H](CCCCN)C(N)=O)cc1
- Ki (Cathepsin B): 706 µM
- Ratio Ki (Homo sapiens): 272
- Ki (Procathepsin L): 2.6 µM

Compound: C[C@H](NC(=O)[C@H](Cc1ccccc1)NC(=O)OCc1ccccc1)C(N)=O
- Ki (Procathepsin L): 16 µM

Compound: N=C(N)NCCC[C@H](NC(=O)[C@H](Cc1ccccc1)NC(=O)OCc1ccccc1)C(N)=O (Cbz-Phe-Arg-NH2)
- Ki (Cathepsin B): 349 µM
- Ratio Ki (Homo sapiens): 12
- Ki (Procathepsin L): 28 µM

Compound: NCCCC[C@H](NC(=O)[C@H](Cc1ccccc1)NC(=O)C1=CCCC1)C(N)=O
- Ki (Cathepsin B): 623 µM
- Ratio Ki (Homo sapiens): 80
- Ki (Procathepsin L): 7.8 µM

Compound: Cc1ccccc1-c1ccc(C[C@H](NC(=O)OCc2ccccc2)C(=O)N[C@@H](CCCCN)C(N)=O)cc1
- Ki (Cathepsin B): 245 µM
- Ratio Ki (Homo sapiens): 11
- Ki (Procathepsin L): 23 µM

Compound: NCCCC[C@H](NC(=O)[C@H](Cc1c[nH]cn1)NC(=O)OCc1ccccc1)C(N)=O (Cbz-His-Lys-NH2)
- Ki (Cathepsin B): 56 µM
- Ratio Ki (Homo sapiens): 18
- Ki (Procathepsin L): 3.1 µM

Compound: NCCCC[C@H](NC(=O)[C@H](Cc1ccccc1)NC(=O)c1ccc(N)nc1)C(N)=O
- Ki (Cathepsin B): 148 µM
- Ratio Ki (Homo sapiens): 30
- Ki (Procathepsin L): 5 µM

Compound: NCCCC[C@H](NC(=O)[C@H](Cc1ccccc1)NC(=O)[C@H](CCC(N)=O)NC(=O)OCc1ccccc1)C(N)=O (Cbz-Gln-Phe-Lys-NH2)
- Ki (Cathepsin B): 3550 µM
- Ratio Ki (Homo sapiens): 506
- Ki (Procathepsin L): 7 µM

Compound: NCCCC[C@H](NC(=O)[C@H](Cc1ccccc1)NC(=O)CCc1ccc(O)cc1)C(N)=O
- Ki (Cathepsin B): 135 µM
- Ratio Ki (Homo sapiens): 54
- Ki (Procathepsin L): 2.5 µM

Compound: NCCCC[C@H](NC(=O)[C@H](Cc1ccccc1)NC(=O)c1c(F)c(F)c(F)c(F)c1F)C(N)=O
- Ki (Cathepsin B): 134 µM
- Ratio Ki (Homo sapiens): 20
- Ki (Procathepsin L): 6.8 µM

Compound: Cc1cccc(C)c1C(=O)N[C@@H](Cc1ccccc1)C(=O)N[C@@H](CCCCN)C(N)=O
- Ki (Cathepsin B): 3390 µM
- Ratio Ki (Homo sapiens): 169
- Ki (Procathepsin L): 20 µM

Compound: NC(=O)[C@H](CCCC(N)O)NC(=O)[C@H](Cc1ccccc1)NC(=O)OCc1ccccc1 (some centres undefined)
- Ki (Cathepsin B): 1730 µM
- Ratio Ki (Homo sapiens): 64
- Ki (Procathepsin L): 27 µM

Compound: NC(=O)[C@H](Cc1c[nH]cn1)NC(=O)[C@H](Cc1ccccc1)NC(=O)OCc1ccccc1 (Cbz-Phe-His-NH2)
- Ki (Procathepsin L): 14 µM

Compound: NC(=O)[C@H](Cc1ccc(N)cc1)NC(=O)[C@H](Cc1ccccc1)NC(=O)OCc1ccccc1 (Cbz-Phe-[Phe(4-NH2)]-NH2)
- Ki (Cathepsin B): 2790 µM
- Ratio Ki (Homo sapiens): 107
- Ki (Procathepsin L): 26 µM

Compound: NC(=O)[C@H](N)NC(=O)[C@H](Cc1ccccc1)NC(=O)OCc1ccccc1
- Ki (Procathepsin L): 28 µM

Compound: Cc1cccc(-c2ccc(C[C@H](NC(=O)OCc3ccccc3)C(=O)N[C@@H](CCCCN)C(N)=O)cc2)c1
- Ki (Cathepsin B): 389 µM
- Ratio Ki (Homo sapiens): 156
- Ki (Procathepsin L): 2.5 µM

Compound: NCCCC[C@H](NC(=O)[C@H](Cc1ccc(-c2ccc(-c3ccccc3)cc2)cc1)NC(=O)OCc1ccccc1)C(N)=O
- Ki (Cathepsin B): 74 µM
- Ratio Ki (Homo sapiens): 28
- Ki (Procathepsin L): 2.6 µM

Compound: NCCCC[C@H](NC(=O)[C@H](Cc1c[nH]c2ccccc12)NC(=O)OCc1ccccc1)C(N)=O (Cbz-Trp-Lys-NH2)
- Ki (Cathepsin B): 100 µM
- Ratio Ki (Homo sapiens): 24
- Ki (Procathepsin L): 4.2 µM

Compound: NCCCC[C@H](NC(=O)[C@H](Cc1ccc(-c2cccc(Cl)c2)cc1)NC(=O)OCc1ccccc1)C(N)=O
- Ki (Cathepsin B): 58 µM
- Ratio Ki (Homo sapiens): 34
- Ki (Procathepsin L): 1.7 µM

Compound: Cc1ccc(-c2ccc(C[C@H](NC(=O)OCc3ccccc3)C(=O)N[C@@H](CCCCN)C(N)=O)cc2)cc1
- Ki (Cathepsin B): 113 µM
- Ratio Ki (Homo sapiens): 66
- Ki (Procathepsin L): 1.7 µM

Compound: NCCCC[C@H](NC(=O)[C@H](Cc1ccc(O)cc1)NC(=O)OCc1ccccc1)C(N)=O (Cbz-Tyr-Lys-NH2)
- Ki (Cathepsin B): 135 µM
- Ratio Ki (Homo sapiens): 96
- Ki (Procathepsin L): 1.4 µM

Compound: NCCCC[C@H](NC(=O)[C@H](Cc1ccccc1)NC(=O)c1ccnc(-c2cc(C(=O)O)ccn2)c1)C(N)=O
- Ki (Cathepsin B): 860 µM
- Ratio Ki (Homo sapiens): 187
- Ki (Procathepsin L): 4.6 µM

Compound: CSCC[C@H](NC(=O)[C@H](Cc1ccccc1)NC(=O)OCc1ccccc1)C(N)=O (Cbz-Phe-Met-NH2)
- Ki (Cathepsin B): 7100 µM
- Ratio Ki (Homo sapiens): 111
- Ki (Procathepsin L): 64 µM

Compound: CC(C)[C@H](NC(=O)[C@H](Cc1ccccc1)NC(=O)OCc1ccccc1)C(N)=O (Cbz-Phe-Val-NH2)
- Ki (Procathepsin L): 17 µM
